Consider 2 compounds from ChEMBL document CHEMBL3085749, “Design, optimization, and biological evaluation of novel keto-benzimidazoles as potent and selective inhibitors of phosphodiesterase 10A (PDE10A)” (J Med Chem, 2013).

What all share (format): ADME, organism-based
Series [1] is described as follows: AUC in Sprague-Dawley rat at 2 mg/kg, iv by LC-MS/MS analysis. The following applies: plasma. Also on record: dose 2 mg/kg, route intravenous.
A short description of series [2]: Oral bioavailability in Sprague-Dawley rat at 5 mg/kg by LC-MS/MS analysis. As to conditions: in vivo.
Series [3] is described as follows: Volume of distribution at steady state in Sprague-Dawley rat at 2 mg/kg, iv by LC-MS/MS analysis. Also on record: dose 2 mg/kg, route intravenous. As to conditions: in vivo, read-out: Vdss.
Series [4] can be described thus: AUC in Sprague-Dawley rat at 5 mg/kg, po by LC-MS/MS analysis. Also on record: dose 5 mg/kg, route oral. As to conditions: plasma.
A short description of series [5]: Oral bioavailability in Sprague-Dawley rat at 10 mg/kg by LC-MS/MS analysis. The following applies: in vivo. A digest of the protocol:
(§1)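 Fed male Sprague−Dawley rats. Vehicle for iv was 100% DMSO; for po and ip it was 1% Tween and 2% HPMC with methanesulfonic acid, pH 2.2. Reported parameters are Cl (L/h/kg), Vss (L/kg), AUC (μM·h), T1/2 (h) and %F.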

Series [6] in a line: AUC in Sprague-Dawley rat at 10 mg/kg, po by LC-MS/MS analysis. As to conditions: plasma. The arrangement: dose 10 mg/kg, route oral. The procedure, abridged: as §1

Consider `CC(=O)N1CCN(c2nccnc2Oc2ccc(C(=O)c3nc4ccccc4[nH]3)cc2)CC1`, for which the AUC in series [1] was determined as 62.1 µM·h; in series [4] it was 79.2 µM·h. This compound also yielded a bioavailability in series [2] of 56%. Besides, the Vd in series [3] was 0.165 L/kg.

Regarding `O=C(c1ccc(Oc2nccnc2N2CCC(O)CC2)cc1)c1nc2ccccc2[nH]1`, the exposure (AUC) came to 4.5 µM·h in series [1] and 11.7 µM·h in series [6]. Moreover, the Vd in series [3] was determined as 1.28 L/kg. In series [5], this compound came in with a bioavailability of 52%.

A word on the AUC: it is concentration integrated over time. For orientation: bioavailability means dose-corrected exposure relative to a reference, in per cent.
